Results on eight molecules are retold here after ChEMBL document CHEMBL4145598, “Discovery and Development of 8-Substituted Cycloberberine Derivatives as Novel Antibacterial Agents against MRSA” (ACS Med Chem Lett, 2018).

Common to all, as to assay type: functional
The subject of test [1] is Staphylococcus aureus. Description: Antimicrobial activity against methicillin-sensitive Staphylococcus aureus ATCC 29213 after 18 hrs by agar dilution assay. Particulars: ATCC 29213, 18 h. (In agar dilution the substance is mixed into plates at graded concentrations.)
Test [2] concerns Staphylococcus aureus. Description: Antimicrobial activity against methicillin-sensitive Staphylococcus aureus isolate 15 after 18 hrs by agar dilution assay. As to conditions: isolate 15, 18 h.
In test [3] the test system is Staphylococcus aureus. Description: Antimicrobial activity against methicillin-sensitive Staphylococcus aureus isolate 13-17 after 18 hrs by agar dilution assay. Particulars: isolate 13-17, 18 h.
In test [4] the test system is Staphylococcus aureus. Description: Antimicrobial activity against methicillin-sensitive Staphylococcus aureus isolate 13-19 after 18 hrs by agar dilution assay. As to conditions: isolate 13-19, 18 h.
In test [5] the test system is Staphylococcus aureus. Description: Antimicrobial activity against methicillin-sensitive Staphylococcus aureus isolate 13-20 after 18 hrs by agar dilution assay. Particulars: isolate 13-20, 18 h.
For test [6], the system named is Staphylococcus aureus. Description: Antimicrobial activity against methicillin-sensitive Staphylococcus aureus isolate 13-21 after 18 hrs by agar dilution assay. As to conditions: isolate 13-21, 18 h.
In test [7] the test system is Staphylococcus epidermidis. Description: Antimicrobial activity against methicillin-sensitive Staphylococcus epidermidis ATCC 12228 after 18 hrs by agar dilution assay. As to conditions: ATCC 12228, 18 h.
Test [8] concerns Staphylococcus epidermidis. Description: Antimicrobial activity against methicillin-sensitive Staphylococcus epidermidis isolate 13-1 after 18 hrs by agar dilution assay. As to conditions: isolate 13-1, 18 h.
Test [9] has as its system Staphylococcus saprophyticus. Description: Antimicrobial activity against Staphylococcus saprophyticus ATCC 15305 after 18 hrs by agar dilution assay. As to conditions: ATCC 15305, 18 h.
A further test deals with Staphylococcus hominis. Description: Antimicrobial activity against Staphylococcus hominis ATCC 35982 after 18 hrs by agar dilution assay. Particulars: ATCC 35982, 18 h.
Test [10] relates to Staphylococcus aureus. Description: Antimicrobial activity against methicillin-resistant Staphylococcus aureus ATCC 33591 after 18 hrs by agar dilution assay. As to conditions: ATCC 33591, 18 h. Summed up: (§1)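 Drug-resistant S. aureus (MRSA/VISA) panel. It includes ATCC reference strains and clinical isolates from patients in Chinese hospitals. MIC was determined by standard methods and reported in μg/mL, with levofloxacin as the reference drug.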

Test [11] deals with Staphylococcus aureus. Description: Antimicrobial activity against methicillin-resistant Staphylococcus aureus isolate 13-18 after 18 hrs by agar dilution assay. Particulars: isolate 13-18, 18 h. Summed up: as §1
Test [12] relates to Staphylococcus aureus. Description: Antimicrobial activity against methicillin-resistant Staphylococcus aureus isolate 13-23 after 18 hrs by agar dilution assay. As to conditions: isolate 13-23, 18 h. Summed up:
as §1

Test [13] deals with Staphylococcus aureus. Description: Antimicrobial activity against methicillin-resistant Staphylococcus aureus isolate 12-3 after 18 hrs by agar dilution assay. Particulars: isolate 12-3, 18 h. Summed up:
as §1

The subject of test [14] is Staphylococcus aureus. Description: Antimicrobial activity against methicillin-resistant Staphylococcus aureus isolate 12-8 after 18 hrs by agar dilution assay. Particulars: isolate 12-8, 18 h. Summed up:
as §1

In test [15] the test system is Staphylococcus aureus. Description: Antimicrobial activity against methicillin-resistant Staphylococcus aureus isolate 12-13 after 18 hrs by agar dilution assay. As to conditions: isolate 12-13, 18 h. Summed up:
as §1

For test [16], the system named is Staphylococcus aureus. Description: Antimicrobial activity against methicillin-resistant Staphylococcus aureus isolate 12-16 after 18 hrs by agar dilution assay. As to conditions: isolate 12-16, 18 h. Summed up: as §1
Test [17] deals with Staphylococcus aureus. Description: Antimicrobial activity against methicillin-resistant Staphylococcus aureus ATCC-BAA-1708 after 18 hrs by agar dilution assay. As to conditions: ATCC-BAA-1708, 18 h. Summed up:
as §1

Test [18] deals with Staphylococcus aureus. Description: Antimicrobial activity against vancomycin-intermediate Staphylococcus aureus ATCC 700698 after 18 hrs by agar dilution assay. Particulars: ATCC 700698, 18 h. Summed up:
(§2)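 MICs in μg/mL against drug-resistant S. aureus (MRSA/VISA) by standard methods, with levofloxacin as the reference drug. ATCC strains were used.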

The subject of test [19] is Staphylococcus aureus. Description: Antimicrobial activity against vancomycin-intermediate Staphylococcus aureus ATCC 700699 after 18 hrs by agar dilution assay. As to conditions: ATCC 700699, 18 h. Summed up:
as §2

In general, MIC refers to the lowest concentration found to suppress growth. A lower MIC goes with inhibition by little substance.

A value given as a limit tells only on which side of the number the result lay.

As to `CCC(=O)COc1c(OC)ccc2c1c[n+]1c3c2ccc2c4c(cc(c23)CC1)OCO4.[Br-]`, the MIC against Staphylococcus aureus [1], against Staphylococcus aureus [2], with Staphylococcus aureus [3], in the test on Staphylococcus aureus [4], in the test with Staphylococcus aureus [5] and against Staphylococcus aureus [6] was over 64 µg/mL in each case. Further, the MIC (in test [7]; in [8]; in test [9]; in the test with Staphylococcus hominis; against Staphylococcus aureus [10]; against Staphylococcus aureus [11]) was over 64 µg/mL each time. Also, the MIC in the test with Staphylococcus aureus [12], in the test with Staphylococcus aureus [13], against Staphylococcus aureus [14], in the test with Staphylococcus aureus [15], with Staphylococcus aureus [16] and in the test with Staphylococcus aureus [17] was over 64 µg/mL throughout. The MIC against Staphylococcus aureus [18] and with Staphylococcus aureus [19] was over 64 µg/mL each time.

On to `COc1ccc2c(c[n+]3c4c2ccc2c5c(cc(c24)CC3)OCO5)c1O.[Cl-]`, for which the minimal inhibitory concentration (MIC) in the test on Staphylococcus aureus [1] is 0.25 µg/mL; against Staphylococcus aureus [2], 4 µg/mL; in the test on Staphylococcus aureus [3], 0.25 µg/mL; in the test on Staphylococcus aureus [4], 0.5 µg/mL; in the test on Staphylococcus aureus [5], 0.25 µg/mL; against Staphylococcus aureus [6] it was 0.5 µg/mL. The minimum inhibitory concentration (MIC) is 0.5 µg/mL in [7]; 0.5 µg/mL in test [8]; over 64 µg/mL in [9]; 0.5 µg/mL with Staphylococcus hominis; 0.25 µg/mL against Staphylococcus aureus [10]; 0.25 µg/mL with Staphylococcus aureus [11]. Also, the MIC against Staphylococcus aureus [12] came to 0.25 µg/mL; against Staphylococcus aureus [13], 0.25 µg/mL; in the test with Staphylococcus aureus [14], 0.5 µg/mL; with Staphylococcus aureus [15] it was 1 µg/mL; with Staphylococcus aureus [16], 0.5 µg/mL; with Staphylococcus aureus [17] it was 0.5 µg/mL. Also, the results for the MIC in the test with Staphylococcus aureus [18] and in the test on Staphylococcus aureus [19] were 0.5 µg/mL and 0.25 µg/mL, respectively.

On to `COc1cccc(C(=O)COc2c(OC)ccc3c2c[n+]2c4c3ccc3c5c(cc(c34)CC2)OCO5)c1.[Br-]`, for which the MIC with Staphylococcus aureus [1] amounted to 16 µg/mL; in the test with Staphylococcus aureus [2] it was 32 µg/mL; in the test on Staphylococcus aureus [3], 4 µg/mL; in the test with Staphylococcus aureus [4], 4 µg/mL; with Staphylococcus aureus [5], 8 µg/mL; against Staphylococcus aureus [6], 16 µg/mL. For the same molecule, the MIC in test [7] stood at 16 µg/mL; in [8] it was 8 µg/mL; in test [9], 8 µg/mL; against Staphylococcus hominis, 64 µg/mL; with Staphylococcus aureus [10], 4 µg/mL; against Staphylococcus aureus [11], 4 µg/mL. For the same molecule, the MIC in the test on Staphylococcus aureus [12] stood at 16 µg/mL; against Staphylococcus aureus [13], 16 µg/mL; with Staphylococcus aureus [14], 16 µg/mL; against Staphylococcus aureus [15] it was 8 µg/mL; against Staphylococcus aureus [16], 8 µg/mL; in the test with Staphylococcus aureus [17] it was 64 µg/mL. Besides, the minimum inhibitory concentration (MIC) in the test with Staphylococcus aureus [18] and against Staphylococcus aureus [19] was over 64 µg/mL throughout.

`COc1ccc2c(c[n+]3c4c2ccc2c5c(cc(c24)CC3)OCO5)c1NC(=O)c1cc(C)n(C)n1.[Cl-]`: the MIC was 16 µg/mL against Staphylococcus aureus [1]; 16 µg/mL in the test on Staphylococcus aureus [2]; 16 µg/mL against Staphylococcus aureus [3]; 8 µg/mL against Staphylococcus aureus [4]; 8 µg/mL against Staphylococcus aureus [5]; 16 µg/mL against Staphylococcus aureus [6]. Besides, the MIC is 32 µg/mL in test [7]; over 64 µg/mL in [8]; over 64 µg/mL in [9]; over 64 µg/mL in the test on Staphylococcus hominis; 64 µg/mL in the test on Staphylococcus aureus [10]; 32 µg/mL in the test with Staphylococcus aureus [11]. The MIC against Staphylococcus aureus [12] was 8 µg/mL; against Staphylococcus aureus [13], 32 µg/mL; against Staphylococcus aureus [14] it was 32 µg/mL; against Staphylococcus aureus [15], 16 µg/mL; against Staphylococcus aureus [16], 16 µg/mL; against Staphylococcus aureus [17], 16 µg/mL. In addition, the figures for the MIC against Staphylococcus aureus [18] and against Staphylococcus aureus [19] were over 64 µg/mL and 4 µg/mL, respectively.

For the molecule `COc1ccc2c(c[n+]3c4c2ccc2c5c(cc(c24)CC3)OCO5)c1NCc1ccccc1.[Cl-]`, the MIC with Staphylococcus aureus [1], against Staphylococcus aureus [2], against Staphylococcus aureus [3], in the test with Staphylococcus aureus [4], against Staphylococcus aureus [5] and in the test with Staphylococcus aureus [6] was 64 µg/mL each time. Moreover, the MIC in test [7] amounted to 8 µg/mL; in test [8], 64 µg/mL; in test [9], 8 µg/mL; with Staphylococcus hominis, 8 µg/mL; with Staphylococcus aureus [10] it was 64 µg/mL; against Staphylococcus aureus [11], 64 µg/mL. Further, the minimal inhibitory concentration (MIC) against Staphylococcus aureus [12], in the test on Staphylococcus aureus [13], in the test with Staphylococcus aureus [14], with Staphylococcus aureus [15], in the test on Staphylococcus aureus [16] and against Staphylococcus aureus [17] was 64 µg/mL each time. Moreover, the values for the MIC in the test on Staphylococcus aureus [18] and against Staphylococcus aureus [19] were 32 µg/mL and over 64 µg/mL, respectively.

For `COc1ccc2c(c[n+]3c4c2ccc2c5c(cc(c24)CC3)OCO5)c1OCC(=O)c1cccc(OC(F)(F)F)c1.[Br-]`, the MIC against Staphylococcus aureus [1] amounted to 32 µg/mL; in the test with Staphylococcus aureus [2], 16 µg/mL; in the test with Staphylococcus aureus [3], 16 µg/mL; against Staphylococcus aureus [4] it was 16 µg/mL; in the test on Staphylococcus aureus [5], 16 µg/mL; with Staphylococcus aureus [6] it was 16 µg/mL. For the same molecule, the MIC in test [7] turned out to be 16 µg/mL; in test [8], 32 µg/mL; in [9], 16 µg/mL; in the test with Staphylococcus hominis, 32 µg/mL; in the test on Staphylococcus aureus [10], 16 µg/mL; in the test on Staphylococcus aureus [11] it was 16 µg/mL. The MIC against Staphylococcus aureus [12] was determined as 16 µg/mL; against Staphylococcus aureus [13], 16 µg/mL; against Staphylococcus aureus [14] it was 8 µg/mL; in the test with Staphylococcus aureus [15], 32 µg/mL; with Staphylococcus aureus [16], 16 µg/mL; in the test on Staphylococcus aureus [17] it was 64 µg/mL. The MIC in the test on Staphylococcus aureus [18] and against Staphylococcus aureus [19] was over 64 µg/mL each time.

`COc1ccc2c(c[n+]3c4c2ccc2c5c(cc(c24)CC3)OCO5)c1NC(=O)c1c(C)noc1C.[Cl-]`: the MIC against Staphylococcus aureus [1], against Staphylococcus aureus [2], against Staphylococcus aureus [3], against Staphylococcus aureus [4], against Staphylococcus aureus [5] and against Staphylococcus aureus [6] was over 64 µg/mL each time. Also, the MIC (in test [7]; in [8]; in test [9]; against Staphylococcus hominis; with Staphylococcus aureus [10]; against Staphylococcus aureus [11]) was over 64 µg/mL in each case. Further, the MIC in the test on Staphylococcus aureus [12], with Staphylococcus aureus [13], against Staphylococcus aureus [14], with Staphylococcus aureus [15], against Staphylococcus aureus [16] and in the test on Staphylococcus aureus [17] was over 64 µg/mL throughout. For the same molecule, the minimum inhibitory concentration (MIC) with Staphylococcus aureus [18] and with Staphylococcus aureus [19] was over 64 µg/mL throughout.

Regarding `COc1ccc2c(c[n+]3c4c2ccc2c5c(cc(c24)CC3)OCO5)c1NC(=O)C12CC3CC(CC(C3)C1)C2.[Cl-]`, the MIC with Staphylococcus aureus [1], in the test with Staphylococcus aureus [2], against Staphylococcus aureus [3], with Staphylococcus aureus [4], against Staphylococcus aureus [5] and against Staphylococcus aureus [6] was over 64 µg/mL in each case. Moreover, the minimal inhibitory concentration (MIC) (in [7]; in [8]; in test [9]; against Staphylococcus hominis; in the test with Staphylococcus aureus [10]; in the test on Staphylococcus aureus [11]) was over 64 µg/mL in each case. Besides, the minimal inhibitory concentration (MIC) with Staphylococcus aureus [12], with Staphylococcus aureus [13], against Staphylococcus aureus [14], against Staphylococcus aureus [15], in the test on Staphylococcus aureus [16] and against Staphylococcus aureus [17] was over 64 µg/mL throughout. Further, the minimum inhibitory concentration (MIC) in the test on Staphylococcus aureus [18] and in the test on Staphylococcus aureus [19] was over 64 µg/mL throughout.
